We go through 2 molecules from ChEMBL document CHEMBL2321834 (J Med Chem, 2013).

Structures are written as SMILES. Active and inactive are the calls of the source. The rule behind the calls is not given here.

Data set [1] concerns the target T1, Estradiol 17-beta-dehydrogenase 2 (Mus musculus) (UniProt P51658).
T1 sequence (whole entry): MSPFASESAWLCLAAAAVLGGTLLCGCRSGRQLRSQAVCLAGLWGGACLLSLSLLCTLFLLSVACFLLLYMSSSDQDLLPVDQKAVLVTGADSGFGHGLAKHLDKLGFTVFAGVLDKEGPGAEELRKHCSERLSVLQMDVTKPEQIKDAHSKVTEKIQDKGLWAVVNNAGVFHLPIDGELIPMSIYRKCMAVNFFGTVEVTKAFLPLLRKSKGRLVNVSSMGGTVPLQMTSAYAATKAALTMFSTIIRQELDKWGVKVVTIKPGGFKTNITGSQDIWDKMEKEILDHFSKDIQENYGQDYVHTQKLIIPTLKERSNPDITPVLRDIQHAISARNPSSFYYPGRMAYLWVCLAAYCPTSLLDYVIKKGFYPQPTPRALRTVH
Briefly: Inhibition of 17beta-HSD2 in mouse liver microsomal fraction assessed as inhibition of [3H]E2 conversion to E1 at 1 uM by scintillation counting analysis. It is filed as microsomes. Put shortly: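 Cell-free assay measuring percent inhibition of the E2-to-E1 transformation. Enzyme source was the microsomal fraction of rat or mouse liver, or of Callithrix jacchus placenta for the marmoset.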

Another data set deals with MDA-MB-231. Briefly: Cytotoxicity against human MDA-MB-231 cells at 50 uM after 3 hrs by MTT assay. Type of data set: cell-based. As to conditions: mda-mb-231, 3 h. In outline: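 MTT conversion read-out, following Denisot et al. Tested at 2.5, 10 and 50 µM with 3 h incubation.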
Data set [2] addresses T2, 11-beta-hydroxysteroid dehydrogenase type 2 (Homo sapiens) (UniProt P80365).
T2 sequence (whole entry): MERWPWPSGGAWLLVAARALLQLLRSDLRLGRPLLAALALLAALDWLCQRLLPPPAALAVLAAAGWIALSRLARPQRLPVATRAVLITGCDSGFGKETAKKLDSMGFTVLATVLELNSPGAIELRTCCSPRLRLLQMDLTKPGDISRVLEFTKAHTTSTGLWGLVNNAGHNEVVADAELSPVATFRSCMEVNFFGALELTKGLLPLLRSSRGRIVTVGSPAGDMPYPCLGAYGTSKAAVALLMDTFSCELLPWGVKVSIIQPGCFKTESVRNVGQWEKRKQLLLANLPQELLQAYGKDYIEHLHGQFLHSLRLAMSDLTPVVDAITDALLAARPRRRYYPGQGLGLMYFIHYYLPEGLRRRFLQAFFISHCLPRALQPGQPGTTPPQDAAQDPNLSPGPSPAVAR
Description: Inhibition of human recombinant 11beta-HSD2 expressed in HEK293 cell using [1,2,6,7-3H]cortisol as substrate at 2 uM after 10 mins by scintillation counting analysis. It is filed as cell-based. Put shortly: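 Recombinant human 11β-HSD1 or 11β-HSD2 stably transfected in HEK-293 cells, following a previously described procedure.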

The target in data set [3] is T3, Aldo-keto reductase family 1 member C3 (Homo sapiens) (UniProt P42330).
T3 sequence (whole entry): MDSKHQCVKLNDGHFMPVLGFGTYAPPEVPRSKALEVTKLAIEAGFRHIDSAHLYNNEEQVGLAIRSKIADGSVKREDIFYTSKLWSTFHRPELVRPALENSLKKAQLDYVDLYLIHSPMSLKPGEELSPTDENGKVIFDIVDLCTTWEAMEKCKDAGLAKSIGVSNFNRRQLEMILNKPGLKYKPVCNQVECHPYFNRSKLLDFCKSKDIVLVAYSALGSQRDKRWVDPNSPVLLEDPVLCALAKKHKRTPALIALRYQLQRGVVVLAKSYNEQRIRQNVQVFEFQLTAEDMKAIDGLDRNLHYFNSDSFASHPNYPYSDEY
Description: Inhibition of human recombinant 17beta-HSD5 expressed in Escherichia coli using [1,2,6,7-3H]A-dione as substrate at 1 uM by scintillation counting analysis.

For data set [4], the target named is T4, Peroxisomal multifunctional enzyme type 2 (Homo sapiens) (UniProt P51659).
T4 sequence (whole entry): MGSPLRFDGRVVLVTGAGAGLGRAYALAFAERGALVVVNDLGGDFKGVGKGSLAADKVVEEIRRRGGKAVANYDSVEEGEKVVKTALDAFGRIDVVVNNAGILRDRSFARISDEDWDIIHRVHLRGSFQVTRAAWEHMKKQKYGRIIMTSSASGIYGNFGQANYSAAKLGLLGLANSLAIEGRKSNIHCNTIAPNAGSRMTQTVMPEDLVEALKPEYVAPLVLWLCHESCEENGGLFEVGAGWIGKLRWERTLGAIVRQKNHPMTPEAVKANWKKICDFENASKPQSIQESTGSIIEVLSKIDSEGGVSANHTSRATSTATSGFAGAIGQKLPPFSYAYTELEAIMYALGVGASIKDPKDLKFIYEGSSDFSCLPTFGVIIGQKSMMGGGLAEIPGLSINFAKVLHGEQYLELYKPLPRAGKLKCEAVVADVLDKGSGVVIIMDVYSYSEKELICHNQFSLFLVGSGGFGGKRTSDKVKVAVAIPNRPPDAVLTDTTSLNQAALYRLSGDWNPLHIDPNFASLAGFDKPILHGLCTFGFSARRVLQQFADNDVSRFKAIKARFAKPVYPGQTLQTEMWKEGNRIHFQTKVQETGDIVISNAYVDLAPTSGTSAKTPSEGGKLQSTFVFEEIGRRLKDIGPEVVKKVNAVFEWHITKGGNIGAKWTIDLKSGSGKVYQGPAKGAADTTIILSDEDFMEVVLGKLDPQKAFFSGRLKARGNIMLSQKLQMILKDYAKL
Description: Inhibition of human recombinant 17beta-HSD4 SDR domain expressed in Escherichia coli using [6,7-3H]E2 as substrate at 1 uM by scintillation counting analysis.

Data set [5] deals with T5, 17-beta-hydroxysteroid dehydrogenase type 1 (Homo sapiens) (UniProt P14061).
T5 sequence (whole entry): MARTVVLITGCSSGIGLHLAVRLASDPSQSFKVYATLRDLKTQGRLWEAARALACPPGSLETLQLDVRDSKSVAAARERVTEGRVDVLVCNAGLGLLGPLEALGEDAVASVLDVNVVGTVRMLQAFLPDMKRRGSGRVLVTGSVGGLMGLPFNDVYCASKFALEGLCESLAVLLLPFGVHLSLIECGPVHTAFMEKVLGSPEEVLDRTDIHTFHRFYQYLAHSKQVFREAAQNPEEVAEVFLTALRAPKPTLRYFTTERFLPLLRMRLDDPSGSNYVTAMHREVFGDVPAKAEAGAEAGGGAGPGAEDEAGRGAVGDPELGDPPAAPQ
As to conditions: at 1 µM.

As usually defined, the inhibition is the drop in the measured response relative to a control, in per cent. On to `COc1cccc(-c2ccc(C(=O)N(C)Cc3cccc(O)c3)s2)c1F`, for which the inhibition in data set [1] is 65%; in data set [2], 10%; in data set [3] it was 33%; in data set [5], < 10%. Moreover, the Activity result in the data set on MDA-MB-231 is recorded as “Non-toxic”. Besides, in data set [4], the inhibition entry is “inactive”.

As for `COc1cccc(N(C)C(=O)c2ccc(-c3cccc(OC)c3F)s2)c1`, the inhibition was 26% in data set [1], 8% in data set [2], 26% in data set [3] and 17% in data set [5]. Moreover, in the data set on MDA-MB-231, the Activity result is listed as “Non-toxic”. Also, in data set [4], the inhibition entry was “inactive”.
